Results published in ChEMBL document CHEMBL2401719, “The development of a new class of inhibitors for betaine-homocysteine S-methyltransferase” (Eur J Med Chem, 2013).
pIC50: −log10 of the molar value.

What was measured:
[1] = target: T1, Betaine--homocysteine S-methyltransferase 1 (Homo sapiens) (UniProt Q93088); assay: Inhibition of human recombinant BHMT using N-methyl-[14C]-betaine/D,L-homocysteine as substrate at 20 uM after 30 mins by scintiillation counting analysis
T1 sequence (whole entry): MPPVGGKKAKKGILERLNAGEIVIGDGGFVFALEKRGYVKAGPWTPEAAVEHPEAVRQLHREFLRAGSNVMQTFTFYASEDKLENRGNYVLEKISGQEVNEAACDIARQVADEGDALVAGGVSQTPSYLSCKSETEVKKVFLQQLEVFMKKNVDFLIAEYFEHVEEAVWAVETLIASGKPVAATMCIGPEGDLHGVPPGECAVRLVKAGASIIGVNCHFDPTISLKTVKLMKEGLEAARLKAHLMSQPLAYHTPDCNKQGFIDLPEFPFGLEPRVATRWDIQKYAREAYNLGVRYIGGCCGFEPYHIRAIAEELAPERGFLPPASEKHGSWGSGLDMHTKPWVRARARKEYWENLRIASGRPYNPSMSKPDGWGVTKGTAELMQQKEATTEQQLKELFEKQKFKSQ
Method in brief: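 Human recombinant BHMT assayed in pH 7.5 buffer with 0.25 mM betaine and 0.1 mM D,L-homocysteine, compound at a single fixed concentration. Percent inhibition is the average of triplicates, with data reproducible within ±15%.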

[2] = target: T2, Betaine--homocysteine S-methyltransferase 1 (Homo sapiens, UniProt Q93088); assay: Inhibition of human recombinant BHMT using N-methyl-[14C]-betaine/D,L-homocysteine as substrate after 30 mins by scintiillation counting analysis
T2 sequence (Q93088 whole entry): T1 sequence (whole entry)
Method in brief: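 Human recombinant BHMT assayed in pH 7.5 buffer with 2 mM betaine and 1 mM D,L-homocysteine. Each IC50 data point was run in duplicate.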

Row | SMILES | inhibition [1] | pIC50 [2]
1 | NNC(=O)C(N)CCSCCCCC(=O)O (racemic) | 28% | 
2 | NC(CCSCCCCC(=O)O)c1nnn[nH]1 (racemic) | 0% | 
3 | O=C(O)CCCCS[C@H]1CN[C@H](C(=O)O)C1 | 0% | 
4 | NC(CCSCCCCC(=O)O)C(=O)N1CCCCC1 (racemic) | 9% | 
5 | CNC(=O)C(N)CCSCCCCC(=O)O (racemic) | 8% | 
6 | NC(CCSCCCCC(=O)O)[PH](=O)O (racemic) | 95% | 5.30
7 | NC(CCSCCCCC(=O)O)c1nc(=O)o[nH]1 (racemic) | 15% | 
8 | NC(CCSCCCCC(=O)O)P(=O)(O)O (racemic) | 58% | 3.66
9 | N#CC(N)CCSCCCCC(=O)O (racemic) | 9% | 
10 | NC(=O)C(N)CCSCCCCC(=O)O (racemic) | 17% | 
11 | CS(=O)(=O)NC(=O)C(N)CCSCCCCC(=O)O (racemic) | 67% | 
12 | O=C(O)CCCCS[C@@H]1CN[C@H](C(=O)O)C1 | 24% | 
13 | CC(C)(CCSCCC(N)[PH](=O)O)CC(=O)O (racemic) | 99% | 5.96
